Activity calls are given as the source filed them. The calls are words filed in the database; no cut-off is given here.
Columns and labels:
[1] = molecular target: T1, Prostaglandin D2 receptor 2 (Mus musculus, UniProt Q9Z2J6); test: Inhibition of mouse CRTH2 receptor
T1 sequence (Q9Z2J6 whole entry): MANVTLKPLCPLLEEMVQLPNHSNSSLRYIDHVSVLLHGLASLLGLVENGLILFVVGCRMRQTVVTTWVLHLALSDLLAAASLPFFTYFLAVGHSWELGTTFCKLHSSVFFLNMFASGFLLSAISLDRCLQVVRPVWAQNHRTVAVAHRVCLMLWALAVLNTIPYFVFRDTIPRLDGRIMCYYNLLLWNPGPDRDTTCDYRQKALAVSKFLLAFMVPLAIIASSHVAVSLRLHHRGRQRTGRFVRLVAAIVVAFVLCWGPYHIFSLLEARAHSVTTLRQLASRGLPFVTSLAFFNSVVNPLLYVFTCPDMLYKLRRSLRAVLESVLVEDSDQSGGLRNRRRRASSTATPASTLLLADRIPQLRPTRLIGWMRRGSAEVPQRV

[2] = molecular target: Voltage-gated inwardly rectifying potassium channel KCNH2 (Homo sapiens, UniProt Q12809); test: Inhibition of human ERG channel at 33 uM
Sequence of Voltage-gated inwardly rectifying potassium channel KCNH2 (Q12809 whole entry): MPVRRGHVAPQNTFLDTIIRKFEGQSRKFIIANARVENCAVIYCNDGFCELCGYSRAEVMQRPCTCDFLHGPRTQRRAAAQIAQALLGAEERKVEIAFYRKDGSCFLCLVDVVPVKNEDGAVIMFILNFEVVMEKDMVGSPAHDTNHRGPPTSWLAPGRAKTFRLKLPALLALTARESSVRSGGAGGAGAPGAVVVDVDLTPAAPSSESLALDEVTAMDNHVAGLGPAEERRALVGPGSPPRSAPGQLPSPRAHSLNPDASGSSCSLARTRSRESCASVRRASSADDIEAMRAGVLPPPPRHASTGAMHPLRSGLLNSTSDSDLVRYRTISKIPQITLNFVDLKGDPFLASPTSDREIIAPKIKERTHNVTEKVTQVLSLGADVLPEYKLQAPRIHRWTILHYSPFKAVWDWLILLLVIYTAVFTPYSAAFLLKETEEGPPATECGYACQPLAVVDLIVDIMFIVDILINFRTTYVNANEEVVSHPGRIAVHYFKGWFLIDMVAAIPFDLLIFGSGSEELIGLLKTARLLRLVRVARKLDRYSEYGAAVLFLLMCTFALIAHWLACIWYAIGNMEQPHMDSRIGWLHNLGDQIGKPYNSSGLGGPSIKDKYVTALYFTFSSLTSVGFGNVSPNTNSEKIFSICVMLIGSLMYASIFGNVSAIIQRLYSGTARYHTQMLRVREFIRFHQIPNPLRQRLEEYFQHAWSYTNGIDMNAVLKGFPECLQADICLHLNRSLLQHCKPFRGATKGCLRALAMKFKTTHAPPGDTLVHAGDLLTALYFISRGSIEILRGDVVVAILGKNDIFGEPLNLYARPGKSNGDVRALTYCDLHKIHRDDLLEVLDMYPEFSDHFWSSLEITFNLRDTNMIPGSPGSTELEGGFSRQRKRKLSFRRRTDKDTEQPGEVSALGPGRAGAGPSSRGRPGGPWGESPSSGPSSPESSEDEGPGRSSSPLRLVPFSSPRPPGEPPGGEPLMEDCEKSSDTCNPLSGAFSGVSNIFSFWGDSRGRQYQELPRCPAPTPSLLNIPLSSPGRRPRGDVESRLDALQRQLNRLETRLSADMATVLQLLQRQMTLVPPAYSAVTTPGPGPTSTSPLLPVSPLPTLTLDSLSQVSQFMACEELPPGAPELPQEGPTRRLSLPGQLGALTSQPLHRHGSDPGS

Salmonella typhimurium = test: Genotoxicity in Salmonella typhimurium by AMES test; format: toxicity, organism-based; details: salmonella enterica subsp. enterica serovar typhimurium
Cytochrome P450 3A4 = Cytochrome P450 3A4 (Homo sapiens, UniProt P08684); test: Inhibition of CYP3A4 (unknown origin); format: ADME
Sequence of Cytochrome P450 3A4 (P08684 whole entry): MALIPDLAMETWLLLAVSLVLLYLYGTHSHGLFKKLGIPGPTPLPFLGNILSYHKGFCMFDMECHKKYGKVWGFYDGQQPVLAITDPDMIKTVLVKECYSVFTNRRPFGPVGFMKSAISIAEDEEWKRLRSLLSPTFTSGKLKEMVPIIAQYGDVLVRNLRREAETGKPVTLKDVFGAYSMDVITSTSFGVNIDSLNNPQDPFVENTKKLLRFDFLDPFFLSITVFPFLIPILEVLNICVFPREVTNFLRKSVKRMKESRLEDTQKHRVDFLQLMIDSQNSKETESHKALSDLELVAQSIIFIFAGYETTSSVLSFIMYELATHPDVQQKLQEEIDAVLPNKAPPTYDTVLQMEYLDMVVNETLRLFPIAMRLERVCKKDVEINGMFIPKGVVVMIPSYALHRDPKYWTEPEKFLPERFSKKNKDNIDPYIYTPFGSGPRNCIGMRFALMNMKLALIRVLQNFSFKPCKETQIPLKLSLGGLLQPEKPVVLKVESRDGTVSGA

Cytochrome P450 2B6 = molecular target: T2, Cytochrome P450 2B6 (Homo sapiens, UniProt P20813); test: Inhibition of CYP2B6 (unknown origin); format: ADME
T2 sequence (P20813 whole entry): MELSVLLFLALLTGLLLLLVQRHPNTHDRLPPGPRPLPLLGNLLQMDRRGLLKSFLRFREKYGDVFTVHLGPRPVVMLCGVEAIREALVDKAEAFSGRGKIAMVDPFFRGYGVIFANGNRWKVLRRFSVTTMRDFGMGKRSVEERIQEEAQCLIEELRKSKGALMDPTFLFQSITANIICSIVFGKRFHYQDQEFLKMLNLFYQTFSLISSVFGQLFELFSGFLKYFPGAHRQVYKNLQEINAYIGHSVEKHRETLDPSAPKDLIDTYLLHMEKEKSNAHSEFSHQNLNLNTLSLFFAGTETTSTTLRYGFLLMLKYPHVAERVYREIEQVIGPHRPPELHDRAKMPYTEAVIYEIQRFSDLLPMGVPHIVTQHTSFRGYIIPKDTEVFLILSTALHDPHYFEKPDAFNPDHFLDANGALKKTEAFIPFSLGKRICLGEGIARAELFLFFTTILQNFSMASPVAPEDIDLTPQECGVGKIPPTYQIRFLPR

Ovis aries [3] = test: Inhibition of allergen-induced mucociliary clearance in sheep assessed as tracheal mucus velocity at 3 mg/kg, iv measured at 8 hrs (reference value: 47%); format: functional; details: Trachea
In short: (§1)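 Five sheep received 3 mg/kg iv around allergen challenge. Tracheal mucus velocity measured at 4 h and 8 h and expressed as % of baseline.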

Ovis aries [4] = test: Inhibition of allergen-induced mucociliary clearance in sheep assessed as tracheal mucus velocity at 3 mg/kg, iv measured at 4 hrs (reference value: 47%); format: functional; details: Trachea; in short: as §1
Ovis aries [5] = test: Inhibition of Ascaris-induced airway bronchoconstriction in sheep assessed as inhibition of early phase allergic airway bronchoconstriction at 1 mg/kg, iv qd for 7 days; format: functional, organism-based; set-up: dose 1 mg/kg
In short: (§2)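 Sheep given 1 mg/kg iv once daily for 7 days before Ascaris suum allergen challenge. Early and late responses read as airway resistance above baseline, compared with each animal's historical untreated values. After the AHR measurement, three bronchi per sheep were lavaged for cell counts.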

Ovis aries [6] = test: Inhibition of Ascaris-induced airway bronchoconstriction in sheep assessed as inhibition of late phase allergic airway bronchoconstriction at 1 mg/kg, iv qd for 7 days; format: functional, organism-based; set-up: dose 1 mg/kg; in short: as §2
Ovis aries [7] = test: Inhibition of carbachol-induced airway hyperresponsiveness in sheep at 3 mg/kg, iv bid; format: functional, organism-based; set-up: dose 3 mg/kg
Ovis aries [8] = test: Inhibition of Ascaris-induced airway bronchoconstriction in sheep assessed as inhibition of late phase allergic airway bronchoconstriction at 3 mg/kg, iv bid; format: functional, organism-based; set-up: dose 3 mg/kg
Cavia porcellus [9] = test: Antiallergic activity in ovalbumin-induced allergic lung inflammation Hartley guinea pig model assessed as eosinophil level in bronchoalveolar lavage fluid at 20 mg/kg, po administered 1 hr before and 6 hrs after ovalbumin challenge after 24 hrs; format: functional, organism-based; set-up: dose 20 mg/kg
In short: (§3)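 Female Hartley guinea pigs (375–425 g) sensitized ip on days 1 and 5 with 100 μg OVA plus 100 mg aluminum hydroxide in PBS, then challenged on day 15 with aerosolized 0.01% OVA for 60 min. Dosed orally 1 h before and 6 h after challenge; vehicle was Tween 80 in cherry syrup. On day 16, lungs lavaged with 2 × 10 mL PBS. Total cells counted by hemocytometer; differentials from stained cytospins. Unpaired t test.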

Cavia porcellus [10] = test: Antiallergic activity in ovalbumin-induced allergic lung inflammation Hartley guinea pig model assessed as total cellularity in bronchoalveolar lavage fluid at 20 mg/kg, po administered 1 hr before and 6 hrs after ovalbumin challenge measured after 24 hrs; format: functional, organism-based; set-up: dose 20 mg/kg; in short: as §3
Mus musculus [11] = test: Antiallergic activity in house dust mite-induced allergic airway disease BALB/c mouse model assessed as reduction in macrophage level in bronchoalveolar lavage fluid at 40 mg/kg, po after 72 hrs of HDM challenge; format: functional, organism-based; set-up: dose 40 mg/kg; details: Lung
In short: (§4)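 BALB/c mice given house dust mite intratracheally via a catheter passed through the vocal cords. Test article 40 mg/kg orally once daily; dexamethasone 1 mg/kg ip once daily as reference. Total and differential BAL cells (eosinophils, macrophages, lymphocytes, neutrophils) counted 72 h after HDM challenge. Mean ± SEM, Mann–Whitney U test.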

Mus musculus [12] = test: Antiallergic activity in house dust mite-induced allergic airway disease BALB/c mouse model assessed as reduction in eosinophil level in bronchoalveolar lavage fluid at 40 mg/kg, po after 72 hrs of HDM challenge; format: functional, organism-based; set-up: dose 40 mg/kg; details: Lung; in short: as §4
Mus musculus [13] = test: Antiallergic activity in house dust mite-induced allergic airway disease BALB/c mouse model assessed as reduction in total cellularity in bronchoalveolar lavage fluid at 40 mg/kg, po after 72 hrs of HDM challenge; format: functional, organism-based; set-up: dose 40 mg/kg; details: Lung; in short: as §4
Mus musculus [14] = test: Antiallergic activity in house dust mite-induced allergic airway disease BALB/c mouse model assessed as reduction in airway inflammation at 40 mg/kg, po qd after 17 days; format: functional, organism-based; set-up: dose 40 mg/kg; in short: as §4
[15] = Oral bioavailability in dog at 10 mg/kg; format: ADME, organism-based, Canis lupus familiaris; details: in vivo
[16] = Oral bioavailability in rat at 10 mg/kg; format: ADME, organism-based; details: in vivo
[17] = Cmax in rat at 10 mg/kg, po; format: ADME, organism-based; set-up: dose 10 mg/kg, route oral; details: in vivo
In short: (§5)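 Single intravenous dose of 2 mg/kg and single oral dose of 10 mg/kg, given separately, in rat, dog and monkey. Clearance and half-life taken from the iv arm; Cmax from the oral arm.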

[18] = Volume of distribution at steady state in monkey at 2 mg/kg, iv; format: ADME, organism-based, Macaca mulatta; set-up: dose 2 mg/kg, route intravenous; details: rhesus monkey, in vivo, read-out: Vdss
[19] = Volume of distribution at steady state in dog at 2 mg/kg, iv; format: ADME, organism-based, Canis lupus familiaris; set-up: dose 2 mg/kg, route intravenous; details: in vivo, read-out: Vdss
[20] = Volume of distribution at steady state in rat at 2 mg/kg, iv; format: ADME, organism-based; set-up: dose 2 mg/kg, route intravenous; details: in vivo, read-out: Vdss
[21] = Clearance in monkey at 2 mg/kg, iv; format: ADME, organism-based, Macaca mulatta; set-up: dose 2 mg/kg, route intravenous; details: rhesus monkey, in vivo; in short: as §5
[22] = Half life in rat at 2 mg/kg, iv; format: ADME, organism-based; set-up: dose 2 mg/kg, route intravenous; details: in vivo; in short: as §5
[23] = Permeability in human Caco2 cells at pH 6.5; details: Caco-2, pH 6.5

- IC50 [1]: 0.004 µM
- IC50 (Cytochrome P450 3A4): > 100 µM
- IC50 (Cytochrome P450 2B6): > 100 µM
- bioavailability [15]: 32%
- bioavailability [16]: 20%
- Cmax [17]: 253 ng/mL
- Vd [18]: 0.95 L/kg
- Vd [19]: 0.7 L/kg
- Vd [20]: 1.2 L/kg
- clearance [21]: 6.1 mL/min/kg
- half-life [22]: 2.7 h
- Papp [23]: 2.7 ×10⁻⁶ cm/s
Compound: Cc1c(-c2cn(C(C)C)c(=O)c3ccccc23)c2cc(F)ccc2n1CC(=O)O
- inhibition (INH) [2]: Not Active
- Activity (Salmonella typhimurium): Non-toxic
- inhibition in vivo at 3 mg/kg (Ovis aries [3]): 98%
- inhibition in vivo at 3 mg/kg (Ovis aries [4]): 70%
- inhibition (Ovis aries [5]): Active
- inhibition (Ovis aries [6]): Active
- inhibition (Ovis aries [7]): Active
- inhibition (Ovis aries [8]): Active
- inhibition (Cavia porcellus [9]): Active
- inhibition (Cavia porcellus [10]): Active
- inhibition (Mus musculus [11]): inactive
- inhibition (Mus musculus [12]): Active
- inhibition (Mus musculus [13]): Active
- inhibition (Mus musculus [14]): Active
